# In ChEMBL document CHEMBL4732120, “Discovery of novel PARP/PI3K dual inhibitors with high efficiency against BRCA-proficient triple negative breast cancer” (Eur J Med Chem, 2021):
# pIC50: −log10 of the molar value. Active and inactive are the calls of the source. The calls are words filed in the database; no cut-off is given here.
# Key:
# [1] = target: T1, Phosphatidylinositol 4,5-bisphosphate 3-kinase catalytic subunit alpha isoform (Homo sapiens, UniProt P42336); assay: Inhibition of PI3Kalpha (unknown origin) at 100 nM relative to control
# [2] = target: T2, Poly [ADP-ribose] polymerase 1 (Homo sapiens, UniProt P09874); conditions: dose 10.0 nM
# [3] = target: T2, Poly [ADP-ribose] polymerase 1; assay: Inhibition of PARP1 (unknown origin)
# How it was run: (§1)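 PARP-1 and PI3Kα enzyme inhibition. IC50 taken from dose-response curves and given as mean ± SD of three independent experiments.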
# [4] = target: T1, Phosphatidylinositol 4,5-bisphosphate 3-kinase catalytic subunit alpha isoform; assay: Inhibition of PI3Kalpha (unknown origin); how it was run: as §1
# MDA-MB-468 [5] = assay: Induction of apoptosis in human MDA-MB-468 cells assessed as viable cells at 2 uM measured after 72 hrs by Annexin V-FITC/propidium iodide staining based flow cytometry (reference value: 95.2%); type: functional; conditions: read-out: Activity
# MDA-MB-468 [6] = assay: Induction of apoptosis in human MDA-MB-468 cells assessed as early apoptotic cells at 2 uM measured after 72 hrs by Annexin V-FITC/propidium iodide staining based flow cytometry (reference value: 3.88%); type: functional
# MDA-MB-468 [7] = assay: Induction of apoptosis in human MDA-MB-468 cells assessed as necrotic cells at 2 uM measured after 72 hrs by Annexin V-FITC/propidium iodide staining based flow cytometry (reference value: 0.13%); type: functional
# MDA-MB-468 [8] = assay: Inhibition of PARP1/PI3Kalpha in human MDA-MB-468 cells assessed as down regulation of BRCA1 mRNA expression at 2 uM by RT-PCR analysis
# MDA-MB-468 [9] = assay: Inhibition of PARP1/PI3Kalpha in human MDA-MB-468 cells assessed as down regulation of BRCA2 mRNA expression at 2 uM by RT-PCR analysis
# MDA-MB-468 [10] = assay: Antitumor activity against human MDA-MB-468 cells xenografted in BALB/c mouse assessed as tumor growth inhibition at 50 mg/kg, ip administered every two days for 34 days relative to control; conditions: MDA-MB-468, ip, 816 h, read-out: TGI
# MDA-MB-468 [11] = assay: Antiproliferative activity against human MDA-MB-468 cells measured after 7 days by Celltiter-glo assay; type: functional, cell-based; conditions: MDA-MB-468, 168 h
# How it was run: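 MDA-MB-468 cells grown in RPMI1640 with 10% FBS at 37 °C, 5% CO2. Seeded the day before dosing, grown 12 h, then exposed to a range of concentrations for 7 days. Viability read by CellTiter-Glo luminescence after 10 min at room temperature. Inhibition % = (1 − (RLU cpd − blank)/(RLU DMSO − blank)) × 100. IC50 from nonlinear regression of normalized dose-response.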
# MDA-MB-468 [12] = assay: Inhibition of PARP1/PI3Kalpha in human MDA-MB-468 cells assessed as down regulation of BRCA1 mRNA expression at 1 uM by RT-PCR analysis
# MDA-MB-468 [13] = assay: Inhibition of PARP1/PI3Kalpha in human MDA-MB-468 cells assessed as down regulation of BRCA2 mRNA expression at 1 uM by RT-PCR analysis
# [14] = Solubility of compound; type: physicochemical
# [15] = Solubility of compound at pH 7; type: physicochemical; conditions: buffer
# MDA-MB-468 [16] = assay: Induction of apoptosis in human MDA-MB-468 cells assessed as viable cells at 1 uM measured after 72 hrs by Annexin V-FITC/propidium iodide staining based flow cytometry (reference value: 95.2%); type: functional; conditions: read-out: Activity
# MDA-MB-468 [17] = assay: Induction of apoptosis in human MDA-MB-468 cells assessed as early apoptotic cells at 1 uM measured after 72 hrs by Annexin V-FITC/propidium iodide staining based flow cytometry (reference value: 3.88%); type: functional
# MDA-MB-468 [18] = assay: Induction of apoptosis in human MDA-MB-468 cells assessed as late apoptotic cells at 1 uM measured after 72 hrs by Annexin V-FITC/propidium iodide staining based flow cytometry (reference value: 0.78%); type: functional
# MDA-MB-468 [19] = assay: Induction of apoptosis in human MDA-MB-468 cells assessed as necrotic cells at 1 uM measured after 72 hrs by Annexin V-FITC/propidium iodide staining based flow cytometry (reference value: 0.13%); type: functional
# MDA-MB-468 [20] = assay: Antitumor activity against human MDA-MB-468 cells xenografted in BALB/c mouse assessed as tumor growth inhibition at 27.5 mg/kg, ip administered every two days for 34 days relative to control; conditions: MDA-MB-468, ip, 816 h, read-out: TGI
# T1 sequence (P42336 whole entry, canonical isoform): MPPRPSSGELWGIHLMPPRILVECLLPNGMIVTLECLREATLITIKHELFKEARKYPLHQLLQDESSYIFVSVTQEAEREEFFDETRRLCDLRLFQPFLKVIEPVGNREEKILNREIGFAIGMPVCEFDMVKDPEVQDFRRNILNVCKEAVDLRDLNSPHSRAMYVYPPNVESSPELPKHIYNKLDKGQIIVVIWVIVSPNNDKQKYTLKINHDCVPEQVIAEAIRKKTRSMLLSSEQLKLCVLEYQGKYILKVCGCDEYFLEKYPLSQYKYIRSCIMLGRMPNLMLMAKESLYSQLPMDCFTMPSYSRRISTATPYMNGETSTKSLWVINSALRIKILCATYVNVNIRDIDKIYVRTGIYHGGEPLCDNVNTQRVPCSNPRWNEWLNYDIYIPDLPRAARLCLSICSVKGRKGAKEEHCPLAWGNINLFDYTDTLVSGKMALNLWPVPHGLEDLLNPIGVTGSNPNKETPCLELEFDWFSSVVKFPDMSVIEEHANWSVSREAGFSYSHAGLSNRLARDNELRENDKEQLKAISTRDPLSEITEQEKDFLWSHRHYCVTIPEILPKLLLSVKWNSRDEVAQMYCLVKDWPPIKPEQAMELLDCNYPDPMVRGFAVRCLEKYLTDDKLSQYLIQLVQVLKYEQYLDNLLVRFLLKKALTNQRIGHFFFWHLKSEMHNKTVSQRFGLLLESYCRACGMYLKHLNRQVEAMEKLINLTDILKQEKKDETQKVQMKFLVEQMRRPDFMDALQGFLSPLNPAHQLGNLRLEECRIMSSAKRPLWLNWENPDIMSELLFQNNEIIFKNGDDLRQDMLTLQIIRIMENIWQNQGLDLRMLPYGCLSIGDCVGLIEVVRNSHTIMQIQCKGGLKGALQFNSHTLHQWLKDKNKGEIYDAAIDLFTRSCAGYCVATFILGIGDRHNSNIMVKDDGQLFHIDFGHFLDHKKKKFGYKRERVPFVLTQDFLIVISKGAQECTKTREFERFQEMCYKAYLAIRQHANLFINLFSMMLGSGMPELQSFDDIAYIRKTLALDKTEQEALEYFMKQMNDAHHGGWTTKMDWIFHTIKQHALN
# T2 sequence (P09874 whole entry): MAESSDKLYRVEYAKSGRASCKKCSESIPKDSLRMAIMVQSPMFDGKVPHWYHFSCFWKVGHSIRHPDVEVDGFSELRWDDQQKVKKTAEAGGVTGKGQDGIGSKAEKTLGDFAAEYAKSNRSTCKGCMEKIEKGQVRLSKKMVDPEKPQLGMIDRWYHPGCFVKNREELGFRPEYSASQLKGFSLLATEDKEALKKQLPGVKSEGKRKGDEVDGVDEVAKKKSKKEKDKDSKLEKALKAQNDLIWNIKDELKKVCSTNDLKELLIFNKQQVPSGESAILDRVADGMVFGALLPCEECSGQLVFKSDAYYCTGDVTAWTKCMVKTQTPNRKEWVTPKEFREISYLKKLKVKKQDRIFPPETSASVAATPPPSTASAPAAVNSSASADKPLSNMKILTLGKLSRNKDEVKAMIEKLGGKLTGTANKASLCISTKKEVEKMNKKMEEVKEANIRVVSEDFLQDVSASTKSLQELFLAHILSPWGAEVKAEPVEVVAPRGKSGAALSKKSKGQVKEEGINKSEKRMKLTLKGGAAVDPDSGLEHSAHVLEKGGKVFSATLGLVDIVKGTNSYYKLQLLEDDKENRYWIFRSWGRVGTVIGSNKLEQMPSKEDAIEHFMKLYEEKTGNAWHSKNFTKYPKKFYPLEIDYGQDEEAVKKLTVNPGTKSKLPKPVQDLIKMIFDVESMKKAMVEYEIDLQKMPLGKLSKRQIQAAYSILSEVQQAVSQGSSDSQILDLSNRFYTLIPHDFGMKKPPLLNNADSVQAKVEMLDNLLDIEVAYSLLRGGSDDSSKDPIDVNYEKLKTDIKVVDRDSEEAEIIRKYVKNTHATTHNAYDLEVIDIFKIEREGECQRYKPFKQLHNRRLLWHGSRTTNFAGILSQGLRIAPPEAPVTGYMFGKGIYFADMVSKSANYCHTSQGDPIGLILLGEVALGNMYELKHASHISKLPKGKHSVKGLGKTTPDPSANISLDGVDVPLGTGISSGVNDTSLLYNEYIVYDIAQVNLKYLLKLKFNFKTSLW
smiles,measurement,setting,value
NC(=O)c1cccc2cc(C(=O)N3CCN(c4nc(-c5ccc(N)c(F)c5)nc(N5CCOCC5)n4)CC3)oc12,inhibition,[1],5%
same,inhibition,[2],51%
NC(=O)c1cccc2cc(C(=O)N3CCN(c4nc(-c5ccc(N)nc5)nc(N5CCOCC5)n4)CC3)oc12,inhibition,[1],79%
same,pIC50,[3],7.97
same,pIC50,[4],6.93
same,inhibition,[2],61%
NC(=O)c1cccc2cc(C(=O)N3CCN(c4nc(-c5ccc6[nH]ccc6c5)nc(N5CCOCC5)n4)CC3)oc12,inhibition,[1],8%
same,inhibition,[2],62%
O=C(c1cc(Cc2n[nH]c(=O)c3ccccc23)ccc1F)N1CCN(C(=O)C2CC2)CC1 [OLAPARIB],viability at 2 µM,MDA-MB-468 [5],91.5%
same,Activity,MDA-MB-468 [6],6.6%
same,Activity,MDA-MB-468 [7],0.16%
same,inhibition,MDA-MB-468 [8],Active
same,inhibition,MDA-MB-468 [9],Active
same,inhibition in vivo at 50 mg/kg,MDA-MB-468 [10],28.5%
NC(=O)c1cccc2cc(C(=O)N3CCN(c4cc(-c5cnc(N)nc5)nc(N5CCOCC5)n4)CC3)oc12,inhibition,[1],60%
same,inhibition,[2],85%
NC(=O)c1cccc2cc(C(=O)N3CCN(c4nc(N5CCOCC5)nc(-n5c(C(F)F)nc6ccccc65)n4)CC3)oc12,inhibition,[1],29%
same,inhibition,[2],36%
NC(=O)c1cccc2cc(C(=O)N3CCN(c4cc(-n5c(C(F)F)nc6ccccc65)nc(N5CCOCC5)n4)CC3)oc12,inhibition,[1],26%
same,inhibition,[2],38%
NC(=O)c1cccc2cc(C(=O)N3CCN(c4nc(-c5cnc(N)cc5C(F)(F)F)nc(N5CCOCC5)n4)CC3)oc12 [listing 1 of 2 here],pIC50,[3],8.14
same,pIC50,[4],7.40
same,pIC50,MDA-MB-468 [11],5.39
NC(=O)c1cccc2cc(C(=O)N3CCN(c4nc(-c5cnc(NC(=O)CN6CCOCC6)cc5C(F)(F)F)nc(N5CCOCC5)n4)CC3)oc12,inhibition,MDA-MB-468 [12],Active
same,inhibition,MDA-MB-468 [13],Active
NC(=O)c1cccc2cc(C(=O)N3CCN(c4nc(-c5cnc(N)nc5)nc(N5CCOCC5)n4)CC3)oc12,inhibition,[1],86%
same,pIC50,[3],8.24
same,pIC50,[4],8.20
same,solubility,[14],Insoluble
same,inhibition,[2],70%
NC(=O)c1cccc2cc(C(=O)N3CCN(c4cc(-c5cnc(N)cc5C(F)(F)F)nc(N5CCOCC5)n4)CC3)oc12,inhibition,[1],80%
same,inhibition,[2],51%
Cl.NC(=O)c1cccc2cc(C(=O)N3CCN(c4nc(-c5cnc(NC(=O)CN6CCOCC6)cc5C(F)(F)F)nc(N5CCOCC5)n4)CC3)oc12,solubility,[15],> 10000 µg/mL
Nc1cc(C(F)(F)F)c(-c2cc(N3CCOCC3)nc(N3CCOCC3)n2)cn1 [BUPARLISIB],inhibition,[1],82%
same,viability at 1 µM,MDA-MB-468 [16],91.9%
same,Activity,MDA-MB-468 [17],6.13%
same,Activity,MDA-MB-468 [18],1.82%
same,Activity,MDA-MB-468 [19],0.16%
same,inhibition,MDA-MB-468 [12],Active
same,inhibition,MDA-MB-468 [13],Active
same,inhibition in vivo at 27.5 mg/kg,MDA-MB-468 [20],33.4%
Cl.NC(=O)c1cccc2cc(C(=O)N3CCN(c4nc(-c5cnc(N)cc5C(F)(F)F)nc(N5CCOCC5)n4)CC3)oc12,solubility,[15],< 100 µg/mL
NC(=O)c1cccc2cc(C(=O)N3CCN(c4nc(-c5cnc(N)cc5C(F)(F)F)nc(N5CCOCC5)n4)CC3)oc12 [listing 2 of 2 here],inhibition,[1],77%
same,inhibition,[2],60%
